From ChEMBL document CHEMBL5614466, “Discovery of a Series of Macrocycles as Potent Inhibitors of Leishmania Infantum” (J Med Chem, 2024)
Active and inactive are the calls of the source. The rule behind the calls is not given here.

Legend:
[1] = tested on: Trypanosoma brucei rhodesiense; experiment: Antitrypanosomal activity against axenic culture of Trypanosoma brucei rhodesiense infected in human MRC-5 SV2 cells assessed as reduction in parasite growth incubated for 72 hrs by resazurin reagent based fluorescence analysis; format: functional, organism-based
In short: (§1)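 Trypomastigotes were grown axenically in culture medium. Growth reduction was determined by the previously reported method, with and without added inhibitor.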

Trypanosoma brucei = experiment: Antitrypanosomal activity against axenic culture of Trypanosoma brucei Squib 427 infected in human MRC-5 SV2 cells assessed as reduction in parasite growth incubated for 72 hrs by resazurin reagent based fluorescence analysis; format: functional, organism-based; in short: as §1
[2] = Cytotoxicity against human MRC5 cells; format: toxicity, cell-based
[3] = Cytotoxicity against mouse Peritoneal macrophage; format: toxicity, cell-based; details: peritoneal macrophages

Row | Structure (SMILES) | Activity [1] | Activity (Trypanosoma brucei) | CC50 [2] [µM] | CC50 [3] [µM]
1 | CC(C)(C)OC(=O)N[C@H]1Cc2ccc(cc2)Oc2ccc(cc2NC(=O)c2ccccn2)C(=O)CNC(=O)[C@@H](Cc2ccccc2)NC1=O | Active | inactive |  | 
2 | CC(C)(C)C(=O)N[C@H]1Cc2ccc(cc2)Oc2ccc(cc2NC(=O)c2ccccn2)C(=O)CNC(=O)[C@H](Cc2ccccc2)NC1=O | Active | inactive |  | 
3 | CC(C)(C)OC(=O)N[C@H]1Cc2ccc(cc2)Oc2ccc(cc2)C(=O)CNC(=O)[C@H](Cc2ccccc2)NC1=O |  |  | > 64 | > 64
4 | CC(C)(C)OC(=O)N[C@H]1Cc2ccc(cc2)Oc2ccc(cc2NC(=O)c2ccccn2)C(=O)CNC(=O)[C@H](Cc2ccccc2)NC1=O |  |  | > 64 | 
5 | CC(C)C[C@@H]1NC(=O)[C@@H](NC(=O)OC(C)(C)C)Cc2ccc(cc2)Oc2ccc(cc2NC(=O)c2ccccn2)C(=O)CNC1=O | Active | inactive |  | 
6 | CC(C)(C)OC(=O)N[C@H]1CCc2ccc(cc2)Oc2ccc(cc2NC(=O)c2ccccn2)C(=O)CNC(=O)[C@H](Cc2ccccc2)NC1=O | Active | inactive |  | 
7 | CC(=O)N[C@H]1Cc2ccc(cc2)Oc2ccc(cc2NC(=O)c2ccccn2)C(=O)CNC(=O)[C@H](Cc2ccccc2)NC1=O | Active | inactive |  | 
8 | CC(C)(C)OC(=O)N[C@H]1Cc2ccc(cc2)Oc2ccc(cc2NC(=O)c2ccccn2)C(=O)CNC(=O)[C@H](c2ccccc2)NC1=O | Active | inactive |  | 
9 | CC(=O)Nc1cc2ccc1Oc1ccc(cc1)C[C@H](NC(=O)OC(C)(C)C)C(=O)N[C@@H](Cc1ccccc1)C(=O)NCC2=O |  |  | > 64 | 
10 | COc1ccc(C[C@H](NC(=O)OC(C)(C)C)C(=O)N[C@@H](Cc2ccccc2)C(=O)NCC(=O)c2cccc(NC(=O)c3ccccn3)c2)cc1 | Active | inactive |  | 
11 | C[C@@H]1NC(=O)[C@@H](NC(=O)OC(C)(C)C)Cc2ccc(cc2)Oc2ccc(cc2NC(=O)c2ccccn2)C(=O)CNC1=O | Active | inactive |  | 
12 | CC(C)(C)OC(=O)N[C@H]1Cc2ccc(cc2)Oc2ccc(cc2NC(=O)c2ccccn2)CCNC(=O)[C@H](Cc2ccccc2)NC1=O | Active | inactive |  | > 64
